# In ChEMBL document CHEMBL4321838, “Drug Design Targeting T-Cell Factor-Driven Epithelial-Mesenchymal Transition as a Therapeutic Strategy for Colorectal Cancer” (J Med Chem, 2019):
# Activity calls are given as the source filed them.
# Legend:
# [1] = biological target: T1, DNA topoisomerase 2-alpha (Homo sapiens, UniProt P11388); assay: Inhibition of topoisomerase 2alpha dependent TCF transcription in human SW620 organoids transduced with TOPflash luminescent reporter after 72 hrs by luciferase based TOPFlash reporter gene assay
# T1 sequence (P11388 whole entry): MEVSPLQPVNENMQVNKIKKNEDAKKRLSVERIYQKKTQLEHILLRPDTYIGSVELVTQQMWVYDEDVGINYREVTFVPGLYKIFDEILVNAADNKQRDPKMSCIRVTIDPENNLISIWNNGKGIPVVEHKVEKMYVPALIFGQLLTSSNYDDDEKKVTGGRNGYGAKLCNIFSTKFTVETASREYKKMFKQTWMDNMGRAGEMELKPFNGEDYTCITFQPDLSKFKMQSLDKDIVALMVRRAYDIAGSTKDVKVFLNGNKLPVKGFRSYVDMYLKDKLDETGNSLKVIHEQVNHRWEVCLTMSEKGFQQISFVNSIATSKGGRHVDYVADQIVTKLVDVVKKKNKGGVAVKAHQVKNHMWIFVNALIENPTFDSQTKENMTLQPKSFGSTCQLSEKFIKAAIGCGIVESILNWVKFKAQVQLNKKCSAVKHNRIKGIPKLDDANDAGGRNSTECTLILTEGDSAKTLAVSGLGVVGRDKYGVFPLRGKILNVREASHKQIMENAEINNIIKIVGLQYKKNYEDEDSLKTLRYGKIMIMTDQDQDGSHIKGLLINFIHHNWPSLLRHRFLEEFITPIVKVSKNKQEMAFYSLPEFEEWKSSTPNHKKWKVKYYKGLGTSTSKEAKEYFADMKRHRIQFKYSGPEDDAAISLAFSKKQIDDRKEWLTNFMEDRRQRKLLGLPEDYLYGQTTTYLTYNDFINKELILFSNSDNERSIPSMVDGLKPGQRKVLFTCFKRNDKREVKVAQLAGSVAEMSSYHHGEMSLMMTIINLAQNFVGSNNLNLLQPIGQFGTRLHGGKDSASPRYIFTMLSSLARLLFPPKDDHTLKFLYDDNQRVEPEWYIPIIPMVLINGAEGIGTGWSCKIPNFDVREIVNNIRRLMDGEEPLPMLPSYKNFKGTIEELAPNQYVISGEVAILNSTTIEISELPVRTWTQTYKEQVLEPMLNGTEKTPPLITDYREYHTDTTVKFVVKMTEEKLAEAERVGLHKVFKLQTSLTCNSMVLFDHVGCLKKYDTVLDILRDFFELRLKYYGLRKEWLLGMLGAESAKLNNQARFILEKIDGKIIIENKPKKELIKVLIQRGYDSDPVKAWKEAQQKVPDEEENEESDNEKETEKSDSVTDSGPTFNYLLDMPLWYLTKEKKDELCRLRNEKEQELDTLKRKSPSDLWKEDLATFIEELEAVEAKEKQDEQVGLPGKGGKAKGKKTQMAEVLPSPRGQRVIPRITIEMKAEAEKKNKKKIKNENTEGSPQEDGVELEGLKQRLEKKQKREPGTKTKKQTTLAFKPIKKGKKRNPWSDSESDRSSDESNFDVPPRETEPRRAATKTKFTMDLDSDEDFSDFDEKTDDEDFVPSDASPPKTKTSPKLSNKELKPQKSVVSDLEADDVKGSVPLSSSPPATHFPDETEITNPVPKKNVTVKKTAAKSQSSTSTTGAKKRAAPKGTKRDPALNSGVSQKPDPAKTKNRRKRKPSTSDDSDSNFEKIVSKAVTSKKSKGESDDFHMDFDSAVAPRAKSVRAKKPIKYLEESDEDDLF
# In short: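 SW620 cells stably carrying pCDH-TOPflash-luc grown as organoids: 5,000 cells per U-bottom well in phenol red-free RPMI with 5% FBS and 2% Matrigel, 72 h. Inhibitor then applied 72 h. One-Glo luciferase and CellTiter-Glo 3D added 1:1. Luciferase signal normalised to viability, then to DMSO controls.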
# [2] = biological target: T1, DNA topoisomerase 2-alpha; assay: Inhibition of human topoisomerase 2alpha mediated decatenation at 30 uM using kDNA as susbtrate preincubated for 20 mins followed by substrate and ATP addition and measured after 1 hr by ethidium bromide staining based gel electrophoresis method relative to control
# In short: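 Human TOP2A (3 U) preincubated 20 min at 37 °C with compound at 30 μM in 1.2% DMSO. Reaction started with 2 mM ATP and 35 ng kDNA and run 1 h at 37 °C. Products resolved on 0.8% agarose in TBE with 0.2 μg/mL ethidium bromide; decatenated bands compared with vehicle.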
# [3] = Cmax in CD-1 mouse at 50 mg/kg, ip by LC-MS/MS analysis; format: ADME, organism-based; set-up: dose 50 mg/kg, route intraperitoneal; conditions: in vivo
# In short: (§1)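 Female CD-1 mice, single IP injection at 50 mg/kg in 100% DMSO. Sampling from 0.25 to 24 h, three mice per time point (21 per compound). Heparinised blood was spun to plasma, mixed 1:1 with acidified acetonitrile (0.1% formic acid or 0.1% TFA depending on compound), centrifuged, then measured by LC-MS/MS.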
# [4] = Metabolic stability in CD-1 mouse inactive microsomes incubated for 1 hr by LC-MS/MS analysis; format: ADME, Microsome
# [5] = Aqueous solubility of compound in PBS at 1 mg after 18 hrs by UV based analysis; format: physicochemical
# In short: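 Undissolved material removed by centrifugation at 5,000g for 45 min. UV absorption compared with a fully saturated 1-propanol solution; solubility derived by linear regression.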
# [6] = Half life in CD-1 mouse microsomes measured up to 1 hr by LC-MS analysis; format: ADME, Microsome
# In short: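 Female CD-1 mouse liver microsomes (0.5 mg/mL), substrate 1 μg/mL and 1.5 mM NADPH in 0.1 M phosphate buffer pH 7.4 at 37 °C. Samples taken from 0 to 60 min and quenched with an equal volume of acetonitrile. Parent compound remaining measured by LC-MS/MS without internal standard.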
# [7] = biological target: T1, DNA topoisomerase 2-alpha; assay: Inhibition of topoisomerase 2alpha in human SW620 organoids transfected with VimPro-GFP reporter assessed as reversion of epithelial-mesenchymal transition by measuring reduction in vimentin expression up to 40 uM after 72 hrs by Hoechst 33342 staining based GFP reporter gene assay
# In short: (§2)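 SW620 cells stably carrying VimPro-GFP or EcadPro-mCherry (puromycin selected) grown as organoids and dosed 72 h. Stained with 16 μM Hoechst 33342 for 1 h and imaged as 15 z-layers, 26.5 μm apart. Nuclei segmented and GFP- or mCherry-positive cells counted above background thresholds. Percent positive cells normalised to DMSO.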
# SW-620 [8] = assay: Anticlonogenic activity against human SW620 cells assessed as loss of cancer stem cell stemness by measuring inhibition of colony formation at 10 uM incubated for 24 hrs followed by replating and measured after 7 days by clonogenic assay; format: functional, cell-based
# [9] = Drug metabolism in CD-1 mouse active microsomes assessed as CYP450-mediated oxidative phase 1 metabolite formation by LC-MS/MS analysis
# SW-620 [10] = assay: Cytotoxicity against human SW620 organoids assessed as cell death with loss of membrane integrity after 72 hrs by CellTox Green assay; format: functional, cell-based; conditions: SW-620, 72 h
# In short: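 SW620 tumor organoids exposed 72 h to inhibitor over 0–40 μM together with CellTox Green Express (0.5X). Whole-well mean fluorescence imaged (ex 488, em 500–550 nm). Normalised to lysis buffer as 0% viability and 0.4% DMSO as 100% viability.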
# [11] = AUC(0 to t) in CD-1 mouse at 50 mg/kg, ip by LC-MS/MS analysis; format: ADME, organism-based; conditions: in vivo; in short: as §1
# SW-620 [12] = assay: Cytotoxicity against human SW620 organoids assessed as growth inhibition at 10 uM after 72 hrs by brightfield imaging of organoid volume
# [13] = Half life of terminal disposition phase in CD-1 mouse at 50 mg/kg, ip by LC-MS/MS analysis; format: ADME, organism-based; conditions: in vivo, read-out: t1/2lambda (converted); in short: as §1
# Mus musculus = assay: Apparent volume of drug distribution in CD-1 mouse at 50 mg/kg, ip by LC-MS/MS analysis; format: ADME, organism-based; conditions: in vivo; in short: as §1
# [14] = Metabolic stability in CD-1 mouse active microsomes assessed as CYP450-mediated oxidative phase 1 metabolite formation measured up to 60 mins by LC-MS/MS analysis; format: ADME; conditions: 1 h
# [15] = biological target: T1, DNA topoisomerase 2-alpha; assay: Inhibition of topoisomerase 2alpha in human SW620 organoids transfected with EcadPro-RFP reporter assessed as reversion of epithelial-mesenchymal transition by measuring increase in E-cadherin expression up to 40 uM after 72 hrs by Hoechst 33342 staining based mCherryRFP reporter gene assay; in short: as §2
# SW-620 [16] = assay: Induction of early stage cell death in human SW620 organoids transfected with EcadPro-RFP reporter assessed as loss of RFP reporter activity at 40 uM at after 72 hrs by Hoechst 33342 staining based mCherryRFP reporter gene assay; conditions: sw-620, 72 h
# SW-620 [17] = assay: Induction of apoptosis in human SW620 organoids assessed as increase in cleaved caspase 3/7 level at 40 uM after 72 hrs by caspase-glo 3/7 luminescence assay relative to control; format: functional
# In short: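 SW620 cells, 2,000 per well in 384-well ultra-low attachment plates with 2% Matrigel, grown 72 h into organoids, then dosed 72 h. Caspase-Glo 3/7 reagent added 1:1 and shaken 30 min; luminescence read. Staurosporine served as positive control and 0.4% DMSO as negative control.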
# [18] = Clearance in CD-1 mouse at 50 mg/kg, ip by LC-MS/MS analysis; format: ADME, organism-based; conditions: in vivo; in short: as §1
# SW-620 [19] = assay: Antiinvasive activity in human SW620 organoids transduced with NucLight-Red virus assessed as inhibition of cell invasion at 10 uM incubated for 72 hrs and measured after 72 hrs by matrigel based fluorescence analysis; format: functional
# In short: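 NucLight-Red-labelled SW620 organoids treated 72 h at 10 μM in 0.1% DMSO, then dissociated. 5,000 live cells per well seeded in 50% Matrigel in the upper chamber of a migration plate, 0.5% FBS above and 20% FBS below. Invading cells tracked by bottom-side fluorescence over days, six replicates per condition.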
# [20] = Tmax in CD-1 mouse at 50 mg/kg, ip by LC-MS/MS analysis; format: ADME, organism-based; conditions: in vivo; in short: as §1
smiles,measurement,setting,value
O=C(CCN1CCOCC1)Nc1ccc2c(-c3cc(F)ccc3O)ccnc2c1O,IC50,[1],0.7 µM
same,inhibition,[2],90%
same,Cmax,[3],10900 ng/mL
same,Stability,[4],Stable
same,solubility thermodynamic at 18 h,[5],1520 µg/mL
same,t1/2,[6],8.53 min
same,inhibition,[7],Active
same,inhibition,SW-620 [8],Active
same,Drug metabolism,[9],Metabolite_Notdetected
same,EC50,SW-620 [10],16 µM
same,AUC(0-t),[11],13000 ng·h/mL
same,growth inhibition (GI),SW-620 [12],Active
same,half-life,[13],379 min
same,Vz,Mus musculus,34 L/kg
same,Drug metabolism,[14],Metabolite_Detected
same,inhibition,[15],Active
same,Activity,SW-620 [16],Active
same,fold change (FC),SW-620 [17],9
same,CL/F,[18],62.2 mL/min/kg
same,inhibition,SW-620 [19],Active
same,Tmax,[20],15 min
